In article PMC9306536 (Clinical Pharmacology in Drug Development, 2022):
Like-named read-outs stand apart in the source and are kept apart here.

Legend:
[1] = Population PK analysis of pemigatinib in patients with advanced malignancies; format: in vivo, human
Summary of the method: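 Sampling was rich in phase 1 and sparse in phase 2. Values <1 nM (LLOQ) were excluded. Log-transformed data were fitted with 1-/2-compartment models with first-order absorption and linear elimination. Covariates were GAM-screened, then added and removed stepwise in NONMEM. 95% CIs came from a 500-run bootstrap, with VPC.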

[2] = Hyperphosphatemia in patients of the population PK dataset; format: in vivo, human
Summary of the method: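 Pooled patients from three open-label trials on once-daily oral dosing: phase 1/2 advanced malignancies (1–20 mg escalation, 9 or 13.5 mg expansion; monotherapy or combination; 2-weeks-on/1-week-off or continuous, 21-day cycles; N = 157); Japanese phase 1 (9 or 13.5 mg, intermittent; N = 25); phase 2 cholangiocarcinoma (13.5 mg, 2-weeks-on/1-week-off; N = 136). Hyperphosphatemia scored after treatment.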

[3] = cited from earlier work
[4] = cited from earlier work; remark: listed apart in the source
[5] = cited from earlier work; remark: listed apart in the source
[6] = cited from earlier work; remark: listed apart in the source
[7] = cited from earlier work; remark: listed apart in the source
[8] = cited from earlier work; remark: listed apart in the source
[9] = fed state (high-fat and high-calorie diet); ref data on file; cited from earlier work
[10] = cited from earlier work; remark: listed apart in the source
[11] = cited from earlier work; remark: listed apart in the source
[12] = final model covariate coefficient
[13] = final model covariate power term
[14] = final population PK model, Table 4

With `CCN1C(=O)N(c2c(F)c(OC)cc(OC)c2F)Cc2cnc3[nH]c(CN4CCOCC4)cc3c21` [pemigatinib, Pemigatinib] the “CL/F with moderate CYP3A4 inducer higher than pemigatinib alone” value ([1]; 1 patient) was “≈ 100%”, the CL/F ([1]; base structural model) was 10.7 L/h and the “IIV for Vc/F” value ([1]; base structural model) was 44.6 % CV. The “IIV for Vp/F” value ([1]; base structural model) was 37.3 % CV, the IIV for ka ([1]; base structural model) was 133 % CV and the Q/F ([1]; base structural model) was 14.5 L/h. It also gave a Vc/F ([1]; base structural model) of 134 L, a Vp/F ([1]; base structural model) of 87.0 L and a first-order ka ([1]; base structural model) of 0.997 h⁻¹. For the same compound, the “CL/F of pemigatinib alone” value ([1]; comparator for the patient on a moderate CYP3A4 inducer) was 11.7 L/h, the “predicted Cmax steady state (Cmax,ss)” value ([1]; female patients) was 96.53 ng/mL and the “Magnitude of Interindividual Variability of CL/F” value ([1]; final model) was 43.4 %CV. For the same compound, the “Magnitude of Interindividual Variability of Vc/F” value ([1]; final model) was 35.1 %CV, the “Magnitude of Interindividual Variability of ka” value ([1]; final model) was 127 %CV and the “contribution of sex to the change of oral clearance” value ([1]; final model) was < 20%. The “decrease of typical CL/F by phosphate binder coadministration” value ([1]; final model) was 14.1%, the “increase of typical Vc/F by proton pump inhibitor coadministration” value ([1]; final model) was 24.4% and the “typical CL/F, males higher compared with females” value ([1]; final model) was 19.0%. The “typical ka, males lower compared with females” value ([1]; final model) was 56.5%, the “Proton pump inhibitor on Vc/F, Population Mean” value [1, 12] was “–0.244” and the “Sex (male vs female) on CL, Population Mean” value [1, 12] was 0.190. For the same compound, the “Body weight (median = 73.3 kg) on Vc/F, Population Mean” value [1, 13] was 0.738, the “Body weight on Vp/F, Population Mean” value [1, 13] was 1.22 and the “typical apparent volume of distribution of the peripheral compartment (Vp/F)” value ([1]; final model, 73.3-kg patient) was 80.1 L. For the same compound, the typical ka ([1]; final model, female patients) was 1.49 h⁻¹, the “typical absorption rate constant (ka)” value ([1]; final model, females) was 1.49 L/h and the “typical oral clearance (CL/F)” value ([1]; final model, females) was 10.3 L/h. The “CL/F, Population Mean” value [1, 14] was 9.00 L/h, the “Q/F, Population Mean” value [1, 14] was 16.0 L/h and the “Vc/F, Population Mean” value [1, 14] was 161 L. For the same compound, the “Vp/F, Population Mean” value [1, 14] was 80.1 L, the “ka, Population Mean” value [1, 14] was 1.49 h⁻¹ and the “increase of typical CL/F by coadministration with a weak CYP3A4 inducer” value ([1]; full multivariate PK model (covariate removed from final model)) was 24.2%. The Vd/F ([1]; human, plasma, oral) was 122 L, the half-life ([1]; human, plasma, oral) was 16 h and the “increase in Cmax,ss, female vs male patients” value ([1]; post hoc estimates) was 27%. The Cmax ([1]; read-out: predicted Cmax steady state (Cmax,ss), female patients) was 198 nM, the “post hoc-estimated CL/F” value ([1]; the 1 patient with concomitant moderate CYP3A4 inducer) was 22.8 L/h and the “geometric mean CL/F” value ([1]; this population PK analysis) was 10.9 L/h. For the same compound, the “Hyperphosphatemia, Yes” value ([2]; N = 318) was 215 (67.6) n (%), the “patients who developed hyperphosphatemia after treatment” value ([2]; patients included in this analysis (N = 318)) was ~68% and the “accumulation ratio for AUC0-24” value [3] was “≈ 1.6”. The terminal elimination half-life [3] was “≈ 15 hours”, the pharmacokinetics linearity ([3]; dose range of 1 to 20 mg) was “linear” and the “renal clearance, % of total clearance” value ([4]; Introduction, no reference given) was 1.19%. For the same compound, the “predominant clearance pathway in humans” value ([4]; in vitro and in vivo data, no reference given) was “liver metabolism”, the “administered radioactive dose recovered as unchanged pemigatinib in feces” value ([4]; ref data on file) was 1.3% and the “known metabolites, share of total radioactivity” value ([4]; ref data on file) was 72%. For the same compound, the “pemigatinib AUC increase” value ([5]; coadministered with itraconazole (strong CYP3A4 inhibitor)) was “≈ 90%”, the “pemigatinib AUC decrease” value ([5]; coadministered with rifampin (strong CYP3A4 inducer)) was 85% and the “DDI with a weak CYP3A4 inhibitor” value ([6]; PBPK modeling) was “no DDI”. For the same compound, the “predicted decrease in AUC” value ([6]; coadministered with a strong or moderate CYP3A4 inducer, data on file) was > 50%, the “predicted increase in AUC” value ([6]; coadministered with a strong or moderate CYP3A4 inhibitor, data on file) was > 50% and the “reduction of AUC” value ([6]; coadministration of moderate CYP3A4 inducers) was > 50%. The “pemigatinib AUC increase” value ([7]; patients with moderate hepatic impairment) was 46%, the “pemigatinib AUC increase” value ([7]; patients with severe hepatic impairment) was 74% and the “renal clearance, % of total clearance” value [8] was 1%. For the same compound, the “exposure geometric mean ratio vs normal renal function” value ([8]; end-stage renal disease after hemodialysis) was 91.3%, the “exposure geometric mean ratio vs normal renal function” value ([8]; end-stage renal disease before hemodialysis) was 76.8% and the “pemigatinib AUC increase” value ([8]; patients with severe renal impairment) was 59%. For the same compound, the “delay of median time to Cmax” value [9] was 4.02 h, the “effect on the overall exposure of pemigatinib” value ([10]; coadministration with esomeprazole or ranitidine) was “modest effect” and the AUC decrease ([10]; with esomeprazole (PPI)) was 8%. For the same compound, the AUC increase ([10]; with ranitidine (H2-receptor antagonist)) was 3%, the “Biopharmaceutics Classification System class” value [11] was “Class II” and the permeability [11] was “high”. For the same compound, the solubility [11] was “pH‐dependent”.
In the case of `CCN1C(=O)N(c2c(F)c(O)cc(OC)c2F)Cc2cnc3[nH]c(CN4CCOCC4)cc3c21` [M2, O‐desmethyl pemigatinib], the “share of the metabolite burden in urine and feces” value ([4]; M2 and its secondary metabolites (M7, M8, and M9) together, ref data on file) is listed as 76.9%.
